Results on two compounds are retold here after PMC8945107 (ACS Omega, 2022).

In assay [1] the test system is A549 cells. Nature of the assay: Detection of intracellular ROS. In kind it is cell-based, human. The following applies: 10 mM NAC with 2 μM 5e, 12 h. In outline: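 A549 cells in 6-well plates were pretreated with NAC for 2 h, then treated with test compound. Afterward they were stained with 10 μM DCFH-DA in FBS-free medium for 0.5 h in the incubator and washed twice with PBS. Cells were collected, resuspended in PBS and analysed by flow cytometry.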

Assay [2] deals with A549 cells. Kind of assay: Vacuolization, fluorescence inverted microscope. Type of assay: cell-based, human. Conditions: 10 mM NAC with 2 μM 5e; vacuolization 12 h, MTT 24 h. In outline: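 A549 cells were given 2 μM test compound for 12, 24 or 36 h, or 1–4 μM for 24 h, and photographed on an inverted fluorescence microscope. For antioxidant co-treatment, 10 mM NAC was combined with 2 μM compound. Vacuolization was imaged at 12 h, and viability was measured by MTT at 24 h (absorbance 570 nm after DMSO solubilisation).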

For assay [3], the system named is human bronchial epithelioid cells (HBE). Nature of the assay: MTT antiproliferative / cell viability assay, HBE. The following applies: 48 h, read-out: IC50 HBE. Type of assay: cell-based. In outline:
(§1)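 Cells in 96-well plates were preincubated 24 h, then exposed to test compound 48 h. MTT solution (5 mg/mL stock) was added for 4 h, medium removed, formazan dissolved in DMSO, plate shaken 1 min and absorbance read at 570 nm. Three independent experiments.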

Another assay has as its system NCI-H460. Nature of the assay: MTT antiproliferative assay, NCI-H460. The following applies: Homo sapiens, NCI-H460, 48 h, read-out: IC50 NCI-H460. In kind it is cell-based. In outline: as §1
A further assay has as its system PC-3. Kind of assay: MTT antiproliferative assay, PC-3. Type of assay: cell-based. Conditions: Homo sapiens, PC-3, 48 h, read-out: IC50 PC-3. The method, boiled down: as §1

Structures are written as SMILES.

On to `CC(=O)N[C@@H](CS)C(=O)O` [NAC, N-acetylcysteine], for which the “effect of NAC on ROS level induced by 5e” value in the assay on A549 cells [1] is reported as “could inhibit the level of ROS”. Besides, the “effect of NAC on vacuolization and cell death induced by 5e” value in the assay with A549 cells [2] was “could not remarkably suppress vacuolization and cell death”.
A word on the IC50: it is the concentration that inhibits the measured activity by half. With `COc1cccc2c1C(=O)c1c(O)c3c(c(O)c1C2=O)C[C@@](O)(C(=O)CO)C[C@@H]3O[C@H]1C[C@H](N)[C@H](O)[C@H](C)O1` [DOX, Doxorubicin], the concentration for half-maximal inhibition (IC50) was determined as 2.54 ± 0.16 µM in assay [3], 3.14 ± 0.57 µM in the assay on NCI-H460 and 1.13 ± 0.2 µM with PC-3.
